Results from ChEMBL document CHEMBL1138485, “Discovery of inducible nitric oxide synthase (iNOS) inhibitor development candidate KD7332, part 1: Identification of a novel, potent, and selective series of quinolinone iNOS dimerization inhibitors that are orally active in rodent pain models” (J Med Chem, 2009).
pEC50: −log10 of the molar value.

Legend:
[1] = target: T1, Nitric oxide synthase, inducible (Homo sapiens, UniProt P35228); experiment: Inhibition of human iNOS expressed in HEK293 cells assessed as NO production by transient transfection assay; format: cell-based
Procedure, shortened: (§1)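 HEK293 cells grown to ~70% confluence in DMEM/10% FBS with pen/strep. Cells transiently transfected with 10 µg human or murine iNOS plasmid (Fugene 6), 4 h at 37 °C, 10% CO2. Trypsinized, plated at 5 × 10⁵ cells/mL and dosed at once; 1400W 100 µM final as positive control. After 18 h, NO read as DAN fluorescence (10 µg/mL, 20 min RT, then NaOH). EC50 from 3 runs, 10-point curves, n = 8/point.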

[2] = target: T1, Nitric oxide synthase, inducible; experiment: Inhibition of human iNOS expressed in HEK293 cells assessed as NO production at 100 uM by transient transfection assay; format: cell-based
[3] = Drug level in LPS-challenged BALB/c mouse plasma at 30 mg/kg, po after 6 hrs; format: ADME, organism-based; design: dose 30 mg/kg, route oral
Procedure, shortened: (§2)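 Male Balb/c mice were dosed by oral gavage (90% PEG/5% Tween 80/5% PVP + 90% CMC (0.5% w/v)) at t = 0 h, 30 mg/kg for single-dose lines. LPS 10 mg/kg ip in 0.9% NaCl followed immediately. At 6 h, EDTA plasma was taken for nitrate and drug levels. Nitrate reduction is relative to vehicle; ED50 came from full oral dose-response.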

Mus musculus = experiment: Reduction of plasma nitrate level in LPS-challenged BALB/c mouse at 30 mg/kg, po; format: functional; design: scale not given: the % may be the effect or the level left; procedure, shortened: as §2
[4] = target: T2, Nitric oxide synthase, inducible (Mus musculus, UniProt P29477); experiment: Inhibition of mouse iNOS expressed in HEK293 cells assessed as NO production in by transient transfection assay; format: cell-based; procedure, shortened: as §1
T2 sequence (P29477 whole entry): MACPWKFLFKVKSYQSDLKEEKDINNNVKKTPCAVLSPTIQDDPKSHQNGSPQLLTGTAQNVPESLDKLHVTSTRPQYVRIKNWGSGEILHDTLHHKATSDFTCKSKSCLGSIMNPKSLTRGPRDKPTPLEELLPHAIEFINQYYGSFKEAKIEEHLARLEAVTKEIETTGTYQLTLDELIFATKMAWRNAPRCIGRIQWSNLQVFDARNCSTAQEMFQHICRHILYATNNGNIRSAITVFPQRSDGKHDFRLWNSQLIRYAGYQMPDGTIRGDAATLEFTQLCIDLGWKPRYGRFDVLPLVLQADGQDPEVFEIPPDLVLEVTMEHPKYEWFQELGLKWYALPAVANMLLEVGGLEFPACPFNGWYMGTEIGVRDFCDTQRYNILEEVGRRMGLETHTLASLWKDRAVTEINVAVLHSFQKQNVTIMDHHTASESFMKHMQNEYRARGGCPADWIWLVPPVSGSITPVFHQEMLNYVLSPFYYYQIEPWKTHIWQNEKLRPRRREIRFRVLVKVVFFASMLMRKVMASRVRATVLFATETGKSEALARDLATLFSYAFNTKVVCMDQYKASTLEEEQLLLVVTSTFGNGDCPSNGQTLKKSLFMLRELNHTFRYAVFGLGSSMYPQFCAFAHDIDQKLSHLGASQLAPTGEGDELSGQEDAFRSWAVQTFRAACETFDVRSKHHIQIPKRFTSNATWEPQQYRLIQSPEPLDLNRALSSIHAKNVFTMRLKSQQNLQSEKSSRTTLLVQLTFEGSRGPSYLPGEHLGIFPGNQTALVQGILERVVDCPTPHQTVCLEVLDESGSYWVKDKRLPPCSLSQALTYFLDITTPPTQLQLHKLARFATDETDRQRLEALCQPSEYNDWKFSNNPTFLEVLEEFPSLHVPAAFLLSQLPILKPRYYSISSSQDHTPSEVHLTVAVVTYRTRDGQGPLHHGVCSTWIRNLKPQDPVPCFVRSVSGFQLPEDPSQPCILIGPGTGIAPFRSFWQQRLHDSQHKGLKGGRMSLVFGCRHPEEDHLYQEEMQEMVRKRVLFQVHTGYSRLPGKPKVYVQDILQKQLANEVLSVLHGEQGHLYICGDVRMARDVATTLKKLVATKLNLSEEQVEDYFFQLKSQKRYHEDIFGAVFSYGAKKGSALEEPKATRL

Nitric oxide synthase 3 = target: T3, Nitric oxide synthase 3 (Homo sapiens, UniProt P29474); experiment: Inhibition of human eNOS expressed in HEK293 cells assessed as NO production by transient transfection assay; format: cell-based
T3 sequence (P29474 whole entry): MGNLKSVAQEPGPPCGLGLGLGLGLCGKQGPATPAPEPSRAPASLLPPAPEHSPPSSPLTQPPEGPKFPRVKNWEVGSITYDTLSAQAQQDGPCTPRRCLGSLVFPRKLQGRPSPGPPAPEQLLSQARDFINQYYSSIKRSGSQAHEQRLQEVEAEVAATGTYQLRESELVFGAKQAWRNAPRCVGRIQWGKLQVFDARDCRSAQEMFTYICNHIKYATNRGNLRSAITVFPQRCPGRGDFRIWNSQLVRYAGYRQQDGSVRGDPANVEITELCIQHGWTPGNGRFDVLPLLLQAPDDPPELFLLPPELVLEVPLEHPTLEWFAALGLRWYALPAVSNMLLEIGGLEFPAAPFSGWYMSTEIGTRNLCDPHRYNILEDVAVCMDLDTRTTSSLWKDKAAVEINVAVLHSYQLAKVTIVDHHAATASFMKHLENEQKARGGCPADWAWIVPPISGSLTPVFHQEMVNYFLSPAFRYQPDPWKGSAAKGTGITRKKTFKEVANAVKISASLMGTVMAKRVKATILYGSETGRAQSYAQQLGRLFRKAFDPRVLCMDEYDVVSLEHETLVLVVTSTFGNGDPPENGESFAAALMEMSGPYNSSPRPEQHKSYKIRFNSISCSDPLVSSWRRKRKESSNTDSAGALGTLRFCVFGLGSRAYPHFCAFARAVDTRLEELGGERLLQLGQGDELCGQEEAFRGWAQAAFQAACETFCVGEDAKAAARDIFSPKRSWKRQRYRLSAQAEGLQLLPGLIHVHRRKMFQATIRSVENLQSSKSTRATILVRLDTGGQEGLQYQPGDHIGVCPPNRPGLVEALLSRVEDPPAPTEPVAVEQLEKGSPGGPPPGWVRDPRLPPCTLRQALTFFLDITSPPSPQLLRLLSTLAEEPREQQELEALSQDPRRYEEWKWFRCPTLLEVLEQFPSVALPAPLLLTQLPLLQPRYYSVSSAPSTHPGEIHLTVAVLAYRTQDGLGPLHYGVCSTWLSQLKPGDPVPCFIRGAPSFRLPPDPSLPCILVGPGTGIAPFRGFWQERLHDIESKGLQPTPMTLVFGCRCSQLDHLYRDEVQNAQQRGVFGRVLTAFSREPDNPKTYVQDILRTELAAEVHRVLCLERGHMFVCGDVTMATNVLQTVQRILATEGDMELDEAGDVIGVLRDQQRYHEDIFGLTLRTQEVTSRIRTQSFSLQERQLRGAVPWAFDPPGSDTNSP
Procedure, shortened: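 HEK293 cells grown to ~70% confluence in DMEM/10% FBS with pen/strep, transfected with 15 µg human eNOS plasmid plus Fugene 6 (3:1 µL:µg), 4 h at 37 °C, 10% CO2. Cells replated at 5 × 10⁵/mL, compound added at once, 24 h incubation, then A23187 (83 nM final). After 18 h, NO read by DAN fluorescence.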

Nitric oxide synthase 1 = Nitric oxide synthase 1 (Homo sapiens, UniProt P29475); experiment: Inhibition of human nNOS expressed in HEK293 cells assessed as NO production by transient transfection assay; format: cell-based
Chain of Nitric oxide synthase 1 (P29475 whole entry): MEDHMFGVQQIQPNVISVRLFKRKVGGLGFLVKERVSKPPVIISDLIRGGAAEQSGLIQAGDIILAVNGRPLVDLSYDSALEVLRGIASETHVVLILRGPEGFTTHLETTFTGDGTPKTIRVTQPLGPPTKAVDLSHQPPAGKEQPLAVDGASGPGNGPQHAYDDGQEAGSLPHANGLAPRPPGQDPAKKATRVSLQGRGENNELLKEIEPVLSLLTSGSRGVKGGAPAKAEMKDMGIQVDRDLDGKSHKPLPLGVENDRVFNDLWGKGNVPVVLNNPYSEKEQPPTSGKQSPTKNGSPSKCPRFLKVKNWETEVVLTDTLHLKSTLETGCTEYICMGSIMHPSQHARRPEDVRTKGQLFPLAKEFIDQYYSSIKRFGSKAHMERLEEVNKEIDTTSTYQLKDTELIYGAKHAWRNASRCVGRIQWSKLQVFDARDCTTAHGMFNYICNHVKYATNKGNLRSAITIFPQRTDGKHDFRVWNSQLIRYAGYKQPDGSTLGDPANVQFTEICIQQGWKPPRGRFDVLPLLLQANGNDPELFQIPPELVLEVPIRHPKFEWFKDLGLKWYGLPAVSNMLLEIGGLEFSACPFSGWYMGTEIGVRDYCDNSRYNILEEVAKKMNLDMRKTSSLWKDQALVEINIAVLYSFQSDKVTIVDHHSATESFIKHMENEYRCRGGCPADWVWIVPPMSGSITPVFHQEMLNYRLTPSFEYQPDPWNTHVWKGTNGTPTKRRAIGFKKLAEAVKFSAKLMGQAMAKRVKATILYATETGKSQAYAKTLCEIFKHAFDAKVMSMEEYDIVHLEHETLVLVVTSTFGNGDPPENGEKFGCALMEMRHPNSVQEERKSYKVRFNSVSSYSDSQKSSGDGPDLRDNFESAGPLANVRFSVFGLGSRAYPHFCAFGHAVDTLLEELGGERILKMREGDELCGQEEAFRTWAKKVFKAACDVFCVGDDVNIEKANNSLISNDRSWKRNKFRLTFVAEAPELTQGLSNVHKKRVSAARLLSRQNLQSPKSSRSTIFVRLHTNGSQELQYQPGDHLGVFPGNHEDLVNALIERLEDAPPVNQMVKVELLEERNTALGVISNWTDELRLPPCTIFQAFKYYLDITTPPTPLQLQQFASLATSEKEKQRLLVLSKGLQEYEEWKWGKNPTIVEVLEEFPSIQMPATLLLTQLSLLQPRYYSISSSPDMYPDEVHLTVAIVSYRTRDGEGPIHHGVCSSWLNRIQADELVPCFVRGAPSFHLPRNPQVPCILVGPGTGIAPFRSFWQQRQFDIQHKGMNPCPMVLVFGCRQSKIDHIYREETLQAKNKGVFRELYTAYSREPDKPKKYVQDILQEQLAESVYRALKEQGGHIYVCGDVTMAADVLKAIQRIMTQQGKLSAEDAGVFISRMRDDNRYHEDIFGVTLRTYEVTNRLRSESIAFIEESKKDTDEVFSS

T1 sequence (P35228 whole entry): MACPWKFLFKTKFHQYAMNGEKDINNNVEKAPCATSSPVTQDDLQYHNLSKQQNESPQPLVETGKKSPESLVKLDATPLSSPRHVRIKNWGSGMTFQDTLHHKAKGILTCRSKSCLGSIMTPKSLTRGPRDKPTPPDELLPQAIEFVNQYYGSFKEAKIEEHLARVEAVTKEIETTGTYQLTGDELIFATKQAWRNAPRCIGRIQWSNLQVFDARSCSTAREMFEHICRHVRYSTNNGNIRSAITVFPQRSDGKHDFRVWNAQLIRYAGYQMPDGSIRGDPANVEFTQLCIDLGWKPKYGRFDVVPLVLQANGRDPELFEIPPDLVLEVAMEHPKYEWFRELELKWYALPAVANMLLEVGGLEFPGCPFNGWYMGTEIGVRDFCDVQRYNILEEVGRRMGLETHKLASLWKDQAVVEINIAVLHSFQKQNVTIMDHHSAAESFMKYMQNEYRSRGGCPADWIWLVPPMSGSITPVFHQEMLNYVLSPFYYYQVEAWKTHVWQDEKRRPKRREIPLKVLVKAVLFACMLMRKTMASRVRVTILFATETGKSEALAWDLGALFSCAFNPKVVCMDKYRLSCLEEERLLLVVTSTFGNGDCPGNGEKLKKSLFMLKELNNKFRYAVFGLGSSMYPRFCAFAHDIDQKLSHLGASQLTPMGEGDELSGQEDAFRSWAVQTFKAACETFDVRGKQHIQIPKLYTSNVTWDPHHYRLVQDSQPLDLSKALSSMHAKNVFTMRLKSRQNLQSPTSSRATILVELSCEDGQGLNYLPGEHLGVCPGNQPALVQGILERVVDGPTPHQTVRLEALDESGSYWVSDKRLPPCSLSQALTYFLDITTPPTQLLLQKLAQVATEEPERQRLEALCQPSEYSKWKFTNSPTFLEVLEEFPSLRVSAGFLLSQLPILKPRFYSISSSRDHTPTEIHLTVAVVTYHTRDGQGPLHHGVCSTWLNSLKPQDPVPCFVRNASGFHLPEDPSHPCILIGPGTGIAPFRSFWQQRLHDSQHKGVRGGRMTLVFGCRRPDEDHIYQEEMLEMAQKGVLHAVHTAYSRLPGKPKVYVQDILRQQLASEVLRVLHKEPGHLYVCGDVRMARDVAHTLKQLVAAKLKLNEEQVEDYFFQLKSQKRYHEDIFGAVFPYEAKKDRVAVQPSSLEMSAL

pEC50 [1] | inhibition [2] | concentration at 6 h [3] | pEC50 [4] | SMILES | Activity (Mus musculus) | pEC50 (Nitric oxide synthase 3) | pEC50 (Nitric oxide synthase 1)
< 4.00 | < 50% | – | – | Cc1ncsc1C(=O)N(Cc1cc[nH]c(=O)c1)c1cccc(Cl)c1 | – | – | –
7.06 | – | 39 ng/mL | 6.18 | Cc1ncsc1C(=O)N(Cc1c[n+]([O-])cc2c(F)cccc12)c1cccc(Cl)c1 | 20% | – | –
< 4.00 | < 50% | – | – | Cc1ncsc1C(=O)N(Cc1ccnc2c(F)cccc12)c1cccc(Cl)c1 | – | – | –
< 4.00 | < 50% | – | – | COc1cc(CN(C(=O)c2scnc2C)c2cccc(Cl)c2)c2cccc(F)c2n1 | – | – | –
7.59 | – | – | 6.89 | Cc1ncsc1C(=O)N(Cc1c(F)c(=O)[nH]c2c(F)cccc12)c1cccc(Cl)c1 | 29% | 4.46 | < 5.00
< 4.00 | < 50% | – | – | Cc1ncsc1C(=O)N(Cc1cc(=O)n(C)c2c(F)cccc12)c1cccc(Cl)c1 | – | – | –

SMILES | pEC50 [1] | inhibition [2] | concentration at 6 h [3] | pEC50 [4] | Activity (Mus musculus) | pEC50 (Nitric oxide synthase 3) | pEC50 (Nitric oxide synthase 1)
Cc1noc(C)c1C(=O)N(Cc1cc(=O)[nH]c2c(F)c(F)ccc12)c1cccc(Cl)c1 | 8.52 | – | – | 7.66 | 67% | 5.92 | 7.01
